{"source": "paper PMC11352836", "about": "(Science Advances, 2024)", "key": {"ENL [1]": {"biological_target": "T1, ENL (Homo sapiens, UniProt Q03111)", "T1 sequence (Q03111 1-559)": "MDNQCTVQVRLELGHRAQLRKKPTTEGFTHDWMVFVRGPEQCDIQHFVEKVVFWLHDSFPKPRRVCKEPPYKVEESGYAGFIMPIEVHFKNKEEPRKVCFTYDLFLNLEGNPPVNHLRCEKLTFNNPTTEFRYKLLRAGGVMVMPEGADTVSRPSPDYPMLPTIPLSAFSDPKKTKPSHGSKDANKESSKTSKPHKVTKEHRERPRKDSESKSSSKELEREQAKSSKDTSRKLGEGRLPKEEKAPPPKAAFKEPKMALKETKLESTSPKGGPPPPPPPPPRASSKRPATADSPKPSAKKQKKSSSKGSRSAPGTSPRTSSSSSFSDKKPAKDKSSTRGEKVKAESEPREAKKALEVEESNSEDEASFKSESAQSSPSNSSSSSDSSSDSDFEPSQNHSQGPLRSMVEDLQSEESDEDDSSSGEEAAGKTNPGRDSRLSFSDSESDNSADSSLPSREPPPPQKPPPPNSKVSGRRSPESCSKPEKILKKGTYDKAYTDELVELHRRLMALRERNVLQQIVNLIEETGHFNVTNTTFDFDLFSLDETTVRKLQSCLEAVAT", "assay_type": "cell-based", "settings": "MV4;11 cells pretreated 1 hour, then 100 nM MS41 for 2 hours", "procedure,_shortened": "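MV4;11 cells were pretreated 1 h with graded concentrations of a YEATS-domain ligand, a VHL ligand, proteasome inhibitor MG132, or neddylation inhibitor MLN4924, then given 100 nM test compound for 2 h. Separately, control-sgRNA or VHL-sgRNA MV4;11 cells got graded test compound for 24 h. ENL and VHL were read by immunoblot.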"}, "ENL [2]": {"system": "ENL", "settings": "cited from earlier work"}, "IKZF1": {"system": "IKZF1", "settings": "cited from earlier work"}, "ENL [3]": {"biological_target": "T1, ENL", "experiment": "Endogenous ENL degradation by immunoblotting in human leukemia cell lines", "assay_type": "cell-based", "settings": "MV4;11 cells; 1 nM to 10 μM, 6 and 24 hours", "procedure,_shortened": "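MV4;11 and Jurkat cells were treated with DMSO or graded test-compound concentrations for 6 or 24 h. Cells were lysed in Tris/250 mM NaCl/0.5% Triton X-100/glycerol buffer with DTT and protease inhibitors. Bradford-equalised lysates were immunoblotted for ENL, with β-actin as loading control.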"}, "HEK293 cells": {"system": "HEK293 cells", "experiment": "RT-qPCR of HOXA11 and HOXA13 in HEK293 cells expressing ENL mutants", "assay_type": "cell-based, human", "settings": "HEK293 stable cells, 100 nM, 72 hours", "procedure,_shortened": "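HEK293 stable lines expressing ENL mutants were treated with DMSO, 100 nM test compound or 100 nM controls for 72 h. HOXA11 and HOXA13 mRNA was measured by RT-qPCR in three independent experiments, reported as mean ± SEM with Student's t test.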"}, "MV4;11 cells [4]": {"system": "MV4;11 cells", "experiment": "Cell viability assay", "assay_type": "cell-based, human", "settings": "MV4;11, 6 days"}, "MV4;11 cells [5]": {"system": "MV4;11 cells", "experiment": "Cell cycle and apoptosis assay", "assay_type": "cell-based, human", "settings": "MV4;11, 100 nM", "procedure,_shortened": "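Cells were harvested at set time points. For cell cycle, cells in HBSS/2% FBS were fixed with dropwise ice-cold 70% ethanol and stained with DAPI. For apoptosis, cells were PBS-washed at 1×10^6 cells/ml in binding buffer, stained with FITC-annexin V plus propidium iodide for 15 min at RT, and run on flow cytometry within 1 h.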"}, "KASUMI1 cells": {"system": "KASUMI1 cells", "experiment": "Colony formation assay", "assay_type": "cell-based, human", "settings": "KASUMI1, 100 nM, 10 days"}, "MV4;11 cells [6]": {"system": "MV4;11 cells", "experiment": "MS-based global quantitative", "assay_type": "cell-based, human", "settings": "MV4;11, 100 nM, 2 or 6 hours; cutoff P value <0.05 and fold change >1.5", "procedure,_shortened": "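MV4;11 cells (10^6 per sample, three biological replicates) were exposed to 100 nM test compound or DMSO for 2 or 6 h. Pellets were solubilised in 8 M urea/50 mM Tris pH 8.0, reduced with 5 mM DTT and alkylated with 15 mM iodoacetamide. After fourfold dilution, samples were digested with trypsin (1:100, overnight, RT), desalted on C18 and analysed by nanoLC-MS. Proteins with ≥2 razor+unique peptides were compared by two-sample t test.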"}, "RS4;11 cells": {"system": "RS4;11 cells", "experiment": "Cell viability assay", "assay_type": "cell-based, human", "settings": "RS4;11, 6 days"}, "SEMK2 cells": {"system": "SEMK2 cells", "experiment": "Cell viability assay", "assay_type": "cell-based, human", "settings": "SEMK2, 6 days"}, "MV4;11 cells [7]": {"system": "MV4;11 cells", "experiment": "RNA-seq analysis in MV4", "assay_type": "cell-based, human", "settings": "MV4;11, 6 and 24 hours"}, "MV4;11 cells [8]": {"system": "MV4;11 cells", "experiment": "RT-qPCR of ENL target genes and ENL in MV4", "assay_type": "cell-based, human", "settings": "MV4;11, 24 hours"}, "ENL YEATS domain": {"biological_target": "T2, ENL YEATS domain (Homo sapiens, UniProt Q03111)", "T2 sequence (Q03111 1-145)": "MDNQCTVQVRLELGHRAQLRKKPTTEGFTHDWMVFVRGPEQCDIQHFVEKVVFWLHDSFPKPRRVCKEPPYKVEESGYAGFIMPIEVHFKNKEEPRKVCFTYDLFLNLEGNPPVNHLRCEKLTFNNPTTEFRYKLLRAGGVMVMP", "experiment": "AlphaScreen assay, ENL YEATS-H3K9ac interaction", "assay_type": "binding"}, "[9]": {"system": "xenograft leukemia models", "settings": "cited from earlier work"}, "[10]": {"settings": "cited from earlier work"}, "MV4;11 cells [11]": {"system": "MV4;11 cells", "experiment": "Drug synergy test, MS41 with doxorubicin", "assay_type": "cell-based, human", "settings": "MV4;11, cotreatment, 6 days", "procedure,_shortened": "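MV4;11 cells were given DMSO, test compound, doxorubicin, or the combination at graded concentrations for 6 days. Viability was read by CellTiter-Glo luminescence.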"}}, "note": "Peptide text beside a SMILES is read from it. * marks the point of attachment. Cbz = O=C(OCc1ccccc1)*", "data": [{"smiles": "CC(C)C[C@@H](C=O)NC(=O)[C@H](CC(C)C)NC(=O)[C@H](CC(C)C)NC(=O)OCc1ccccc1", "note": "[MG132] (Cbz-Leu-Leu-Leu-aldehyde)", "values": [{"measurement": "effect of pretreatment on MS41-mediated ENL degradation", "setting": "ENL [1]", "result": "effectively blocked"}]}, {"smiles": "Cc1ncsc1-c1ccc(CNC(=O)[C@@H]2C[C@@H](O)CN2C(=O)[C@@H](NC(=O)C2(C#N)CC2)C(C)(C)C)cc1", "note": "[VH298]", "values": [{"measurement": "effect of pretreatment on MS41-mediated ENL degradation", "setting": "ENL [1]", "result": "hindered MS41-mediated ENL degradation"}]}, {"smiles": "O=C(COc1cccc2c1C(=O)N(C1CCC(=O)NC1=O)C2=O)NCCOCCOCCNS(=O)(=O)Nc1cccc(-c2cn3cc(C(=O)NC4CCC4)ccc3n2)c1", "note": "(centres unmarked) [SR-1114]", "values": [{"measurement": "ENL depletion", "setting": "ENL [2]", "result": "able to induce ENL depletion"}, {"measurement": "IKZF1 degradation (off-target)", "setting": "IKZF1", "result": "concurrent degradation of IKZF1"}]}, {"smiles": "Cc1ncsc1-c1ccc([C@H](C)NC(=O)[C@H]2C[C@H](O)CN2C(=O)[C@@H](NC(=O)CCCCCCCCCNC(=O)c2ccc3c(c2)[C@H](NC(=O)c2cc(-c4ccc(C(=O)N(C)C)c(O)c4)on2)CC3)C(C)(C)C)cc1", "note": "[MS41N]", "values": [{"measurement": "endogenous ENL protein degradation (immunoblot)", "setting": "ENL [3]", "result": "did not induce ENL degradation, even at 10 μM"}, {"measurement": "HOXA11 and HOXA13 gene expression induced by ENL mutants", "setting": "HEK293 cells", "result": "had no or only minor effects on HOXA11 and HOXA13 gene expression"}, {"measurement": "cell growth suppression", "setting": "MV4;11 cells [4]", "result": "did not suppress cell growth"}, {"measurement": "apoptosis", "setting": "MV4;11 cells [5]", "result": "had no such effects"}, {"measurement": "cell cycle profile", "setting": "MV4;11 cells [5]", "result": "had no such effects"}, {"measurement": "clonogenic potential (colony formation)", "setting": "KASUMI1 cells", "result": "but not MS41N or PFI-6"}, {"measurement": "proteome-wide selectivity (change in protein abundance)", "setting": "MV4;11 cells [6]", "result": "did not substantially alter the abundance of any proteins"}, {"measurement": "cell growth suppression", "setting": "RS4;11 cells", "result": "did not suppress cell growth"}, {"measurement": "cell growth suppression", "setting": "SEMK2 cells", "result": "did not suppress cell growth"}, {"measurement": "changes in gene expression (RNA-seq)", "setting": "MV4;11 cells [7]", "result": "did not induce substantial changes in gene expression"}, {"measurement": "mRNA levels of ENL (RT-qPCR)", "setting": "MV4;11 cells [8]", "result": "did not affect mRNA levels of ENL"}, {"measurement": "IC50", "setting": "ENL YEATS domain", "result": 117, "unit": "nM"}]}, {"smiles": "C[C@H]1CCCN1Cc1cc2cnc(NC(=O)c3ccc4c(cnn4C)c3)cc2[nH]1", "note": "[TDI-11055]", "values": [{"measurement": "in vivo efficacy", "setting": "[9]", "result": "in vivo efficacy in xenograft leukemia models"}]}, {"smiles": "NS(=O)(=O)OC[C@@H]1C[C@@H](n2ccc3c(N[C@H]4CCc5ccccc54)ncnc32)C[C@@H]1O", "note": "[MLN4924]", "values": [{"measurement": "effect of pretreatment on MS41-mediated ENL degradation", "setting": "ENL [1]", "result": "effectively blocked"}]}, {"smiles": "Cc1ncsc1-c1ccc(CNC(=O)[C@@H]2C[C@@H](O)CN2C(=O)[C@@H](NC(=O)CCOCCNC(=O)c2ccc3c(c2)[C@H](NC(=O)c2cc(-c4ccc(C(=O)N(C)C)c(O)c4)on2)CC3)C(C)(C)C)cc1", "note": "[compound 1]", "values": [{"measurement": "antitumor activity", "setting": "[10]", "result": "exhibiting antitumor activity"}]}, {"smiles": "COc1cccc2c1C(=O)c1c(O)c3c(c(O)c1C2=O)C[C@@](O)(C(=O)CO)C[C@@H]3O[C@H]1C[C@H](N)[C@H](O)[C@H](C)O1", "note": "[doxorubicin]", "values": [{"measurement": "interaction of MS41 and doxorubicin (Bliss independence model)", "setting": "MV4;11 cells [11]", "result": "strong synergistic effect"}]}]}
